Compound activity (PubChem BioAssay)
XBP1 UPR activ: activators of adaptive arm of unfolded protein response (XBP1); CHO-XBP1 luciferase reporter, IRE1-XBP1 UPR activation, luminescence; percent of tunicamycin response, DMSO as zero; activation, % at 20 µM; 330,000 compounds, 0.33% hits;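 active = versus positive control, 20 µM dose yields 30% or more activation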
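assay system = CHO-XBP1 luciferase reporter cells | amount = 1000 cells/well | buffer or medium = F12 plus 10% FBS | compound dosing = single point, 20 µM final compound, 1% DMSO | incubation = 16-18 h cell attachment at 37 °C, then 6 h compound exposure | detection = Steady-Glo luminescence read | controls = tunicamycin 10 µg/mL and vehicle-only wells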
UCH37 inh: inhibitors of human deubiquitinating enzyme UCH37 | Q9Y5K5 | purified proteasome/UCH37, Ub-AMC cleavage fluorescence | inhibition, % (concentration not given with the values) | 330,000 compounds, 0.33% hits | AID 588478;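 active = mean inhibition over replicate wells above about 20%, limit read from the data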
Target sequence (Q9Y5K5 whole entry, looked up): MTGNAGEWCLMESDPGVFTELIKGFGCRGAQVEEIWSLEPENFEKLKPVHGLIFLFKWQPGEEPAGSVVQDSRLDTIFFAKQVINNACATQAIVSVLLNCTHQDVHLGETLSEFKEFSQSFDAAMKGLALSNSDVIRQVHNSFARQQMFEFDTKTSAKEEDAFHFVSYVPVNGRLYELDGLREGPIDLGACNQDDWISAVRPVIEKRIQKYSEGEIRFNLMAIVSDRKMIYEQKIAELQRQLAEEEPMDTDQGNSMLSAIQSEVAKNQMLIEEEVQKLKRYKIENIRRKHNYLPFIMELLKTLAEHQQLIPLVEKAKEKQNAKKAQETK
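Reagent: Ub-AMC substrate; assay system: Proteasome-associated human UCH37 deubiquitinase; controls: no-proteasome and no-compound wells; read-out: % inhibition of Ub-AMC cleavage fluorescence; timing: 30 min preincubation with enzyme, 25 min cleavage at room temperature; signal: AMC fluorescence from Ub-AMC cleavage, excitation 355 nm, emission 460 nm; buffer or medium: Tris-HCl pH 7.4 plus ovalbumin, ATP-MgCl2, DTT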
Fh CTSL1 inh: blocks F. hepatica cathepsin L1 in PFM18AAP counter-screen; recombinant F. hepatica cathepsin L1, Z-Leu-Arg-MCA fluorescence; inhibition, % at 5.96 µM; 300,000 compounds, 0.49% hits; AID 1906;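 active = inhibition above the mean of all tested compounds plus 3 SD, set per screening campaign, cut at about 17% in these data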
CHOP UPR activ: activators of apoptotic arm of unfolded protein response (CHOP). CHO-CHOP luciferase reporter, UPR activation, luminescence; percent of tunicamycin response over DMSO baseline. activation, % at 10 µM. 330,000 compounds, 0.34% hits;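 active = at 10 µM dose, activation of 40% or more, normalized to positive control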
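Evaluation: % reporter activation, DMSO baseline versus tunicamycin full activation; System: CHO-CHOP luciferase reporter cell line; Input: 500 cells/well; Incubation: 6 h compound treatment, 37 °C; Measured by: Steady-Glo luciferase luminescence; Dosing: one dose, 10 µM in 0.5% DMSO; Buffer or medium: F12 medium, 10% FBS; Benchmarks: positive tunicamycin 10 µg/mL, negative DMSO alone.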
CHOP inhibitor: blocks CHOP induction under ER stress; CHO-K1 CHOP-promoter luciferase, tunicamycin-induced, 15-18 h; 220,000 compounds, 3.8% hits; inhibition, % at 10 µM;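 active = compounds that reduced the stress-induced luciferase reporter signal by more than about 70% of percent inhibition, limit read from the data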
CHOP inh conf: confirmation of CHOP induction inhibitors. shares compounds with CHOP inhibitor. CHO-CHOP promoter luciferase reporter, tunicamycin-induced, luminescence. inhibition, % at 10 µM. 2,100 compounds, 45% hits. AID 504437;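 active = mean of three repeat readings of reporter signal inhibition above a set limit, cut at about 70% in these data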
A number is an active result; - = inactive; . = not tested or not shown. This excerpt belongs to a sample that is enriched for hits.

SMILES | XBP1 UPR activ | UCH37 inh | Fh CTSL1 inh | CHOP UPR activ | CHOP inhibitor | CHOP inh conf
Cc1nnsc1C(=O)NN=Cc1c(F)cccc1Cl | . | - | . | . | . | .
COc1ccc(C=NNC(=O)OC(C)(C)C)cc1OC | . | - | . | . | . | .
O=C(c1ccc(Cl)cc1)c1c[nH]c(C(=O)NNc2cccc(Cl)n2)c1 | - | - | - | - | 100 | 96
Cc1cccc2c1N(CCOc1ccc(C(C)(C)C)cc1)C(=O)C2=O | - | - | - | - | 100 | -
Cc1cc(C)nc(NS(=O)(=O)c2ccc(NC(=O)c3cc(-c4ccccc4)nc4ccccc34)cc2)n1 | - | - | - | - | 102.4 | -
CC(NC(=O)COC(=O)c1ccc2c(c1)S(=O)(=O)N=C1CCCCCN12)C12CC3CC(CC(C3)C1)C2 (stereo unspecified) | - | - | - | - | 104.3 | -
O=C(Cc1cccs1)NN=Cc1ccc(OCc2ccccc2)cc1 | . | - | . | . | . | .
CC(=NNc1ccc(Cl)c(C(=O)O)c1)c1cccc2ccccc12 | . | - | . | . | . | .
COc1ccc(C=NNc2ncnc3scc(-c4ccccc4)c23)cc1OC | . | - | . | . | . | .
Cc1cccc(C(=O)NNC(=O)c2cc3cc4ccccc4nc3s2)c1 | - | - | - | - | 103 | -
COc1ccc(/C=N/N(Cc2ccccc2)c2ccccc2)cc1O | - | . | - | - | 103.7 | -
O=C(O)c1cccc2c1C(=NNc1ccc([N+](=O)[O-])cc1[N+](=O)[O-])c1ccccc1-2 | . | - | . | . | . | .
Cc1occc1C(=O)Nc1sc2c(c1C(N)=O)CCCCC2 | - | - | - | - | 96.2 | -
CC(C)c1cc(C(=O)NN=C/C=C/c2ccccc2)n[nH]1 | . | - | . | . | . | .
CCOc1cc(/C=N/NC(=O)c2cccs2)cc([N+](=O)[O-])c1O | - | . | . | - | - | .
C=C1C(=O)C=C2CN(C(=O)c3ccccc3)[C@@](Cc3ccc(F)cc3)(C(=O)OC)[C@@H]12 | - | - | - | - | 109 | 128
COc1cc(C=NNC(=O)Cc2cccs2)c([N+](=O)[O-])cc1OC | . | - | . | . | . | .
O=C(CSc1nc2ccsc2c(=O)n1CC1CCC(C(=O)O)CC1)c1ccc(Cl)cc1 (stereo unspecified) | - | - | - | - | 102 | -
Cc1ccc(N2C(=O)[C@@H]3[C@H](C2=O)C2c4ccccc4C=CN2[C@@H]3C(=O)c2ccco2)cc1 (stereo partly specified) | . | - | . | . | - | .
CCN1/C(=C/c2ccc3cc(C)ccc3[n+]2C)Sc2ccc3sccc3c21 | . | - | . | . | 109 | 102
Cc1ccc2[nH]c(=O)c(C3C(C#N)=C(N)Oc4c3ccc3cccnc43)cc2c1 (stereo unspecified) | - | - | - | - | 97.5 | -
CCOc1ccc(C=NNS(=O)(=O)c2ccc(C)cc2)cc1OC | . | - | . | . | . | .
CCOC(=O)C(=NNc1cccc(C(F)(F)F)c1)N1CCOCC1 | . | - | . | . | . | .
O=C(Cn1ncc2c3ccccc3n(Cc3ccccc3)c2c1=O)NCc1ccco1 | - | - | - | - | 96.4 | -
O=C(c1cc(-c2ccccc2O)on1)N1CCc2ccccc2C1 | - | - | - | - | 106 | -
SMILES | XBP1 UPR activ | UCH37 inh | Fh CTSL1 inh | CHOP UPR activ | CHOP inhibitor | CHOP inh conf
Cc1nn(-c2ccccc2)c2c1C(c1cccs1)C(C#N)=C(N)O2 (stereo unspecified) | - | . | - | - | - | .
Cc1cc(C)nc(SCc2ccc(C(=O)NN=Cc3ccccc3C(=O)O)cc2)n1 | . | - | . | . | . | .
CCOC(=O)c1[nH]c2ccc(OC)cc2c1NC(=O)/C=C/c1ccc2c(c1)OCO2 | - | - | - | - | 102.0 | -
Cc1nn(C(C)(C)C)c(C)c1/C=N/OC(=O)Nc1ccc(Cl)cc1 | - | . | - | - | 99.4 | 116.9
Cc1nc(Nc2nc(CSc3nc4ccccc4[nH]3)cc(=O)[nH]2)nc2ccccc12 | - | - | - | - | 99.3 | 86.7
CC(Cn1nnc([N+](=O)[O-])n1)=NNC(=O)c1ccc(Cl)c(Cl)c1 | . | - | . | . | . | .
Cc1cc(Br)c2c(c1)/C(=C/C(=O)c1cccs1)C(=O)N2 | - | - | - | - | 99.0 | 80.2
CCn1ncc(Cl)c1C(=O)Nc1cc(Cl)ccc1Cl | - | - | - | - | 100 | -
CCOC(=O)c1c(-c2ccc(OC)cc2)csc1NC(=O)CCN1CCOCC1 | - | . | - | - | - | .
